Test results taken from paper PMC9080015 (RSC Advances, 2018).
pIC50: −log10 of the molar value. Read-outs that look alike come from different tables or passages of the source.

How the values were obtained:
Type in all cases: biochemical
[1] = biological target: T1, recombinant human CYP1B1 (Homo sapiens, UniProt Q16678); experiment: EROD assay, recombinant human CYP1B1 inhibition; details: for IC50: read-out: IC50 values (nM) 1B1; for IC50 ratio 1A1/1B1: selectivity for CYP1B1 over CYP1A1; for IC50 ratio 1A2/1B1: selectivity for CYP1B1 over CYP1A2
T1 sequence (Q16678 1-543): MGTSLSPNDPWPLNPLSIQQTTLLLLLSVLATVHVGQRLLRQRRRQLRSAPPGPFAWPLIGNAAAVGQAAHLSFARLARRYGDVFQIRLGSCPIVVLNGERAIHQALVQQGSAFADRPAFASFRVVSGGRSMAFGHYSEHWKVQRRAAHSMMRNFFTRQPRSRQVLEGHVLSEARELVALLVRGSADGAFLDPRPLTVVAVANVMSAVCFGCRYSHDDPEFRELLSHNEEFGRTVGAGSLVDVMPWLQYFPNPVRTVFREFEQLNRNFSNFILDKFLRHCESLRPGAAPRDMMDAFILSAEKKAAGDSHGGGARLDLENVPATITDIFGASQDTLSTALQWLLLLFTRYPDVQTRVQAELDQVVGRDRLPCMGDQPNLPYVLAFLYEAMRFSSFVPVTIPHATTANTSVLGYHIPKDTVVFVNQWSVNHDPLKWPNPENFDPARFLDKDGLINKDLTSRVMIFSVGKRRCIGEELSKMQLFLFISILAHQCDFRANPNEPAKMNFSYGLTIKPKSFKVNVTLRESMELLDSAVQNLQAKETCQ

[2] = biological target: T2, CYP1A2 (Homo sapiens, UniProt P05177); experiment: EROD assay, recombinant human CYP1A2 inhibition
T2 sequence (P05177 2-516 limits assumed): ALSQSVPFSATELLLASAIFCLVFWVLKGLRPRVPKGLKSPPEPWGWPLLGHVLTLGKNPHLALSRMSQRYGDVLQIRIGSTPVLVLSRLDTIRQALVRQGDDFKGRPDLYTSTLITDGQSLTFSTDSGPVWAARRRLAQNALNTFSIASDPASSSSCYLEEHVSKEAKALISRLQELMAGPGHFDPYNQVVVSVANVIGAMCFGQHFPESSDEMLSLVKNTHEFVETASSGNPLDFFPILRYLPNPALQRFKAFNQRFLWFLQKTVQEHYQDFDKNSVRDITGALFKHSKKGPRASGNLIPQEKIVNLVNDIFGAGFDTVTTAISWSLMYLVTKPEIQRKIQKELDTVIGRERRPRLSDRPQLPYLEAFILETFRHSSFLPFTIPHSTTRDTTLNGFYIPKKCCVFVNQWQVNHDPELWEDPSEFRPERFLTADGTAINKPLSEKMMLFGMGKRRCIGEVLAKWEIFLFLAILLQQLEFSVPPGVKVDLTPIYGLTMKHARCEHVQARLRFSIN

[3] = biological target: T3, CYP1A1 (Homo sapiens, UniProt P04798); experiment: EROD assay, recombinant human CYP1A1 inhibition
T3 sequence (P04798 1-512): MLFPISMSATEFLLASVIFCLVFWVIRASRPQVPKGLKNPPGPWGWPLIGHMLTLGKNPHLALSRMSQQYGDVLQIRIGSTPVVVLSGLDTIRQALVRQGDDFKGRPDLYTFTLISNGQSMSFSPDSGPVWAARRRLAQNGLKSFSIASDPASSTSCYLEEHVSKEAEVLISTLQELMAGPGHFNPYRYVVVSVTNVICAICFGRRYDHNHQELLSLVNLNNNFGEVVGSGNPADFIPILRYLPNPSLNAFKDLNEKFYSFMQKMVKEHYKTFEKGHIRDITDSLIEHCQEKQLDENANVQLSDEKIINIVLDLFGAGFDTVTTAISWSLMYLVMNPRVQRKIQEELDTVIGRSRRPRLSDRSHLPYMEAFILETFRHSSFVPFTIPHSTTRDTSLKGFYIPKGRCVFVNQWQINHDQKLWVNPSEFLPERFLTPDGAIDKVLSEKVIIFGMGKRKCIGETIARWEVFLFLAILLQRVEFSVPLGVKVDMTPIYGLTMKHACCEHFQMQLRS
Method in brief: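 Supersomes with P450 reductase. Test compound is taken from 10 mM DMSO stock into Tris–HCl pH 7.4 (final DMSO <1% v/v), at several concentrations. Methanol stop. Resorufin fluorescence read at ex 544/em 590 nm. IC50 from nonlinear regression, log(inhibitor) vs normalized response, variable slope.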

[4] = EROD assay, 20 fmol CYP1B1, 150 nM 7-ER, 37 °C, 35 min

Row | Compound | IC50 [1, 4] | IC50 ratio 1A1/1B1 [1] | IC50 ratio 1A2/1B1 [1] | IC50 ([2]; read-out: IC50 values (nM) 1A2, EROD assay, 60 fmol CYP1A2, 150 nM 7-ER, 37 °C, 50 min) | IC50 ([3]; read-out: IC50 values (nM) 1A1, EROD assay, 10 fmol CYP1A1, 150 nM 7-ER, 37 °C, 15 min) | pIC50 [1] | pIC50 [2] | pIC50 [3] | IC50 values (nM) 1B1 [1, 4] | IC50 at 50 min ([2]; human, recombinant human CYP1A2 with P450 reductase (Supersomes), pH 7.4, probe 7-ethoxyresorufin (7-ER), 150 nM) | IC50 at 15 min ([3]; human, recombinant human CYP1A1 with P450 reductase (Supersomes), pH 7.4, probe 7-ethoxyresorufin (7-ER), 150 nM)
1 | O=C1CC(c2ccccc2)Nc2c1ccc1ccccc21 (stereo not drawn) [Compound 1a, 2-Phenyl-2,3-dihydrobenzo[h]quinolin-4(1H)-one] |  | 3.1 | 7.3 |  |  | 6.88 | 6.02 | 6.39 |  |  | 
2 | COc1cc(C2CC(=O)c3ccc4ccccc4c3N2)cc(OC)c1OC (stereo not drawn) [Compound 1b, 2-(3,4,5-Trimethoxyphenyl)-2,3-dihydrobenzo[h]quinolin-4(1H)-one] |  | 2.2 | >247.5 |  |  | 7.69 | < 5.30 | 7.35 |  |  | 
3 | O=C1CC(c2ccccc2F)Nc2c1ccc1ccccc21 (stereo not drawn) [Compound 1c, 2-(2-Fluorophenyl)-2,3-dihydrobenzo[h]quinolin-4(1H)-one] |  | 4.1 | 7.9 |  |  | 6.86 | 5.96 | 6.24 |  |  | 
4 | O=C1CC(c2cccc(F)c2)Nc2c1ccc1ccccc21 (stereo not drawn) [Compound 1d, 2-(3-Fluorophenyl)-2,3-dihydrobenzo[h]quinolin-4(1H)-one] |  | 5.0 | 10.6 |  |  | 7.01 | 5.98 | 6.31 |  |  | 
5 | O=C1c2ccc3ccccc3c2N[C@@H](c2ccccc2)[C@H]1O [Compound 2a, (2S,3R) 3-Hydroxy-2-phenyl-2,3-dihydrobenzo[h]quinolin-4(1H)-one] |  | 2.3 | 5.4 |  |  | 6.59 | 5.85 | 6.23 |  |  | 
6 | COc1cc([C@@H]2Nc3c(ccc4ccccc34)C(=O)[C@@H]2O)cc(OC)c1OC [Compound 2b, (2S,3R) 3-Hydroxy-2-(3,4,5-trimethoxyphenyl)-2,3-dihydrobenzo[h]quinolin-4(1H)-one] |  | 3.8 | >16.5 |  |  | 6.52 | < 5.30 | 5.94 |  |  | 
7 | O=c1c(O)c(-c2ccccc2)[nH]c2c1ccc1ccccc12 [Compound 3a, 3-Hydroxy-2-phenylbenzo[h]quinolin-4(1H)-one] |  | 10.4 | >57.7 |  |  | 7.06 | < 5.30 | 6.05 |  |  | 
8 | O=c1c(O)c(-c2ccccc2F)[nH]c2c1ccc1ccccc12 [Compound 3b, 2-(2-Fluorophenyl)-3-hydroxybenzo[h]quinolin-4(1H)-one] |  | 20.8 | >58.2 |  |  | 7.07 | < 5.30 | 5.75 |  |  | 
9 | O=c1c(O)c(-c2ccc(O)cc2)[nH]c2c1ccc1ccccc12 [Compound 3c, 3-Hydroxy-2-(4-hydroxyphenyl)benzo[h]quinolin-4(1H)-one] |  | 3.7 | >35.3 |  |  | 6.85 | < 5.30 | 6.28 |  |  | 
10 | O=c1c(O)c(-c2ccc(F)cc2)[nH]c2c1ccc1ccccc12 [Compound 3d, 2-(4-Fluorophenyl)-3-hydroxybenzo[h]quinolin-4(1H)-one] |  | 3.6 | >53.6 |  |  | 7.03 | < 5.30 | 6.48 |  |  | 
11 | O=c1cc(-c2ccccc2)[nH]c2c1ccc1ccccc12 [Compound 3e, 2-Phenylbenzo[h]quinolin-4(1H)-one] |  | 6.0 | 27.9 |  |  | 7.76 | 6.32 | 6.99 |  |  | 

Results, then the compound that gave them:

Row | IC50 [1, 4] | IC50 ratio 1A1/1B1 [1] | IC50 ratio 1A2/1B1 [1] | IC50 ([2]; read-out: IC50 values (nM) 1A2, EROD assay, 60 fmol CYP1A2, 150 nM 7-ER, 37 °C, 50 min) | IC50 ([3]; read-out: IC50 values (nM) 1A1, EROD assay, 10 fmol CYP1A1, 150 nM 7-ER, 37 °C, 15 min) | pIC50 [1] | pIC50 [2] | pIC50 [3] | IC50 values (nM) 1B1 [1, 4] | IC50 at 50 min ([2]; human, recombinant human CYP1A2 with P450 reductase (Supersomes), pH 7.4, probe 7-ethoxyresorufin (7-ER), 150 nM) | IC50 at 15 min ([3]; human, recombinant human CYP1A1 with P450 reductase (Supersomes), pH 7.4, probe 7-ethoxyresorufin (7-ER), 150 nM) | Compound
12 | 7.6 nM | 2.4 | 19.3 | 147 nM | 18.5 nM |  |  |  |  |  |  | 2-Phenylbenzo[h]quinolin-4-ol [Compound 4a]
13 | > 5000 nM |  |  |  |  |  |  |  | no longer a CYP1 inhibitor | > 5000 nM | > 5000 nM | COc1cc(-c2ccccc2)nc2c1ccc1ccccc12 [Compound 4b, 4-Methoxy-2-phenylbenzo[h]quinoline]
14 |  | 0.8 | 8.9 |  |  | 7.78 | 6.83 | 7.90 |  |  |  | COc1cc2c(=O)cc(-c3ccccc3)[nH]c2c2c(OC)cccc12 [Compound 5a, 6,10-Dimethoxy-2-phenylbenzo[h]quinolin-4(1H)-one]
15 |  | 0.9 | 6.2 |  |  | 7.55 | 6.76 | 7.58 |  |  |  | COc1cc2c(=O)cc(-c3ccccc3F)[nH]c2c2c(OC)cccc12 [Compound 5b, 2-(2-Fluorophenyl)-6,10-dimethoxybenzo[h]quinolin-4(1H)-one]
16 |  | 5.0 | 42.4 |  |  | 8.11 | 6.48 | 7.41 |  |  |  | COc1cc2c(=O)cc(-c3cccc(F)c3)[nH]c2c2c(OC)cccc12 [Compound 5c, 2-(3-Fluorophenyl)-6,10-dimethoxybenzo[h]quinolin-4(1H)-one]
17 |  | 1.1 | 3.1 |  |  | 7.56 | 7.07 | 7.53 |  |  |  | COc1cc2c(=O)cc(-c3cccc(Cl)c3)[nH]c2c2c(OC)cccc12 [Compound 5d, 2-(3-Chlorophenyl)-6,10-dimethoxybenzo[h]quinolin-4(1H)-one]
18 |  | 5.0 | 26.8 |  |  | 8.15 | 6.72 | 7.45 |  |  |  | COc1cccc(-c2cc(=O)c3cc(OC)c4cccc(OC)c4c3[nH]2)c1 [Compound 5f, 6,10-Dimethoxy-2-(3-methoxyphenyl)benzo[h]quinolin-4(1H)-one]
19 |  | 2.7 | 540.3 |  |  |  | 5.68 |  |  |  |  | COc1cc2c(=O)cc(-c3ccc(F)cc3)[nH]c2c2c(OC)cccc12 [Compound 5g, 2-(4-Fluorophenyl)-6,10-dimethoxybenzo[h]quinolin-4(1H)-one]
20 |  | 15.8 | >1219.5 |  |  |  | < 5.30 |  |  |  |  | COc1ccc(-c2cc(=O)c3cc(OC)c4cccc(OC)c4c3[nH]2)cc1 [Compound 5h, 6,10-Dimethoxy-2-(4-methoxyphenyl)benzo[h]quinolin-4(1H)-one]
21 |  | 8.7 | 38.9 |  |  | 7.46 | 5.87 | 6.52 |  |  |  | COc1cc2c(=O)cc(-c3ccc(C(F)(F)F)cc3)[nH]c2c2c(OC)cccc12 [Compound 5i, 6,10-Dimethoxy-2-(4-(trifluoromethyl)phenyl)benzo[h]quinolin-4(1H)-one]
22 |  | 4.9 | >30.5 |  |  | 6.79 | < 5.30 | 6.09 |  |  |  | COc1cc(-c2cc(=O)c3cc(OC)c4cccc(OC)c4c3[nH]2)cc(OC)c1OC [Compound 5j, 6,10-Dimethoxy-2-(3,4,5-trimethoxyphenyl)benzo[h]quinolin-4(1H)-one]
